Rows were chosen to be rich in hits. Some 2.3% of all compounds tested hit in one or more screens of this group.
STAT3 activator: IL-6 driven STAT3 reporter potentiators, primary screen, U3A cells, luciferase, luminescence, MLSCN library | activation (% of control), % at 5.6 µM | AID 871, 2007 | hit rate 0.91% among 190,000 | IL-6 STAT3-luciferase reporter; 100% = signal with IL-6 EC80 alone;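 active means activation above the screen-wide mean of compound activation plus 3 SD, cut at about 130% in these data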;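 further: 0% = background luminescence of wells with medium and substrate only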
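Material: human STAT1-deficient U3A cells with stable STAT3-luciferase reporter / Probe or stimulus: IL-6 stimulus at 33 ng/mL final / Schedule: 1 h compound pre-exposure, 6 h IL-6 stimulation, 37 °C / Technique: luminescence / Read-out basis: percent of IL-6-only median luminescence / Control set: IL-6-only high control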
PPC-1+TRAIL kill: compounds killing PPC-1 cancer cells with TRAIL present, primary screen, TRAIL potentiator project, ATPLite luminescence, uHTS; PPC-1 cells + TRAIL, ATPLite viability luminescence; cell killing (% activity), % at 4 µM or 5 µM; hit rate 0.41% among 220,000; AID 1443, 2008;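 active means cell killing above 50% in the first pass at 4 µM, then a duplicate retest at 5 µM averaging 50% or more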;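 further: plate controls were cells with TRAIL plus DMSO for no effect and medium-only wells lacking cells for full effect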
STAT3 inh: IL-6 driven STAT3 reporter inhibitors, primary screen, U3A cells, luciferase, luminescence, MLSCN library. IL-6 STAT3-luciferase reporter; host cell line lacks STAT1. inhibition, % at 5.5 µM. hit rate 0.89% among 190,000;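 active means inhibition above the mean inhibition across all screened compounds plus 3 SD, cut at about 44% in these data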;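 further: 0% = DMSO only wells and 100% = 100 µM nifuroxazide control wells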
HSP90 inh: HSP90 inhibitors, primary screen, cell lysate, luminescence; Heat shock protein HSP 90 (rabbit reticulocyte lysate; luciferase refolding); Rabbit reticulocyte lysate, luciferase refolding luminescence, 3 h; hit rate 0.91% among 290,000; AID 1789, 2009; inhibition, % at 5.6 µM;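 active means inhibition above the screen-wide mean plus 3 SD, computed separately per campaign, cut at about 16% in these data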;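 further: 0% = DMSO wells and 100% = 60 µM geldanamycin wells; inhibitors lower the luminescence because luciferase stays unfolded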
TRAIL sens C8: viability loss with TRAIL in NB7+C8 cells, primary screen, TRAIL sensitizer project, cell-based, ATPlite luminescence. inhibition (viability loss, TRAIL sensitization), % at 10 µM. hit rate 1% among 360,000. AID 624354, 2012;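 active means compounds causing at least 50% loss of cell viability in the single-dose screen, relative to plate controls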
STAT1 inh: STAT1 signaling inhibitors, primary screen, cell-based, HTS, luciferase reporter | NIH 3T3 STAT1-luciferase reporter, IFN-gamma, luminescence | inhibition, % at 5.5 µM | hit rate 0.35% among 200,000 | AID 920, 2007;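 active means inhibition above a set limit, the mean inhibition across all tested compounds plus 3 SD, cut at about 34% in these data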;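 further: 0% = IFN-gamma with DMSO and 100% = IFN-gamma with 300 µM nifuroxazide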
The depositor's hits bear a star; . = no result shown.

SMILES	STAT3 activator	PPC-1+TRAIL kill	STAT3 inh	HSP90 inh	TRAIL sens C8	STAT1 inh
Cc1ccc(S(=O)(=O)N2CCC[C@H]2C(=O)OCCN2C(=O)c3ccccc3C2=O)cc1	.	.	.	.	-7	.
C=CCSc1nccc(=O)[nH]1	102	12	-5	-2	-11	-3
COc1cccc(-c2ccc(NC(=O)C3CCCN(Cc4ccccn4)C3)cc2)c1 (stereo not given)	.	.	.	.	-10	.
CC1(C)C=C(c2ccc(C=O)s2)CC(C)(C)N1C=O	104	62*	-7	-6	22	10
COc1ccc(Cc2nnc(N/N=C/c3ccc(O)cc3O)[nH]c2=O)cc1OC	97	5	5	2	51*	-4
COC(=O)c1sc(NC(=O)c2ccc(C)o2)nc1C	93	34	7	10	40	-22
O=C(NCc1ccoc1)c1ccc(NC(=O)c2ccccc2Cl)cc1	133*	6	-31	3	9	7
O=C(Nc1ccc(Cl)cc1Cl)c1ccc2c(c1)OCCO2	.	.	.	.	53*	.
Clc1ccc(CN2CCSCC2)cc1Cl	.	.	.	-5	-11	.
Cc1ccc(C(=O)N2CCSCC2)cc1	107	37	-4	17*	-6	-1
C/C(=N\NC(=O)c1ccccc1F)c1cccc(NC(=O)c2ccc(C)cc2)c1	.	.	.	3	59*	.
O=C(C1CCCCC1)N1CCC(c2nc3c(nnn3Cc3c(F)cccc3Cl)c(=O)[nH]2)CC1	106	-8	-1	0	4	10
CCN(CC)C(=O)CSc1nc2ccc(NC(=O)CSc3nnc(COc4ccccc4C)n3C)cc2s1	95	4	17	0	7	2
O=C(N/N=C/c1cccnc1)c1ccc2c(c1)OCO2	.	.	.	-2	50*	.
Oc1ccccc1-c1csc(-c2ccccc2)n1	170*	49	-77	-5	0	-38
N#C/C(N=Nc1ccccc1O)=N\Nc1ccccc1O	.	.	.	.	54*	.
CCOc1ccc(-c2nnc(N)s2)cc1	99	33	6	2	25	-14
NC1=C(Br)C(=O)c2ncccc2C1=O	.	.	.	.	95*	.
Oc1ccc(-c2nc3ccccc3s2)cc1	.	32	.	9	62*	.
Cc1ccc(S(=O)(=O)Nc2cccc3ncccc23)cc1	.	12	.	1	-10	.
CCOC(=O)C1CCN(CC(=O)Nc2cc(C)nn2-c2nc3ccccc3s2)CC1	132	-3	-38	5	1	-6
Cc1cc2nc3ccc(N(C)C)cc3nc2cc1N	.	.	.	.	52*	.
Cc1ccc(N(CC(N)=O)C2SC(=O)N(Cc3cccc(C(=O)O)c3)C2=O)cc1 (stereo not given)	95	14	10	2	-1	5
Cc1oc(C(=O)O)cc1CSCc1cc(C(=O)O)c(C)o1	96	11	9	3	-10	6
C/C(=N\NC(=O)c1ccc(Cl)cc1)c1ccccn1	.	.	.	3	51*	.
SMILES	STAT3 activator	PPC-1+TRAIL kill	STAT3 inh	HSP90 inh	TRAIL sens C8	STAT1 inh
O=C(Cn1c(NCCCO)nc2ccccc21)c1ccc(Cl)cc1	.	.	.	-1	-16	.
Cc1ccc(C(C)C)c(OCC(=O)Nc2ccc(N3CCN(S(C)(=O)=O)CC3)cc2)c1	133*	30	-36	-2	-9	-1
COc1ccc2cc1Oc1ccc(cc1)CC1c3c(cc(OC)c4c3Oc3cc5c(cc3O4)CCNC5C2)CCN1C (stereo not given)	.	23	.	8	93*	.
COc1ccccc1NC(=O)c1ccc(COc2ccc3c(c2)CCC3)cc1	104	6	-6	2	-6	-7
O=C(N/N=C/c1ccc([N+](=O)[O-])s1)c1ccncc1	101	18	-2	0	29	4
CCOCc1nc(N)nc(N)c1-c1cccc(Cl)c1	.	.	.	.	56*	.
c1ccc(-c2noc(-c3cccc4ccccc34)n2)cc1	192*	0	-100	3	9	-46
Cc1cc(C)nc(N/N=C/c2ccccc2Cl)n1	.	29	.	-1	2	.
O=C(Nc1ccccn1)c1ccc2c(=O)n3c(nc2c1)CCCCC3	.	.	.	.	60*	.
Cc1ccnc(NC(=O)c2ccccc2NC(=O)c2ccccc2)c1	.	.	.	4	31	.
COc1ccc(-c2cc(CNc3nc(NC(C)C)nc4cc(-c5ccccc5)sc34)on2)cc1	.	.	.	.	80*	.
CCCCCC/C=N/Nc1nnc(Cc2ccc(OC)c(OC)c2)c(=O)[nH]1	.	.	.	7	-19	.
Brc1ccc(-c2csc(-c3c[nH]c4ccccc34)n2)cc1	108	17	1	-1	-2	-26
CCN(CC)c1ccc(NC(=O)CSc2nc3ccccc3c(=O)n2-c2cc(S(=O)(=O)N(C)C)ccc2C)cc1	106	15	-10	16*	24	-11
COc1ccc(S(=O)(=O)Nc2cc(SCC(=O)O)c(O)c3ccccc23)cc1	.	.	.	7	44	.
O=C(CCN1C(=O)NC2(CCCC2)C1=O)Nc1ccc(-c2nc3ccccc3s2)cc1	.	.	.	.	56*	.
CNC(=O)C(Sc1ccccc1)c1ccccc1 (stereo not given)	99	8	8	2	8	2
COc1ccc(C(=O)NCCn2cc(SCC(=O)Nc3cc(C)on3)c3ccccc32)cc1OC	103	-2	0	4	6	-2
CN(Cc1ccccc1)C(=O)C1CCN(S(=O)(=O)c2cccc3nsnc23)CC1	.	.	.	5	-3	.
Cc1cc(C2C(=O)c3ccccc3C2=O)c(C)c(C)c1C	.	.	.	-3	-14	.
NC(=O)c1oc2ccccc2c1NC(=O)c1ccc([N+](=O)[O-])o1	.	.	.	3	74*	.
Cc1n[nH]c(=S)n1/N=C/c1ccc(-c2ccc(Cl)cc2)o1	.	.	.	.	13	.
Cc1cc(C(=O)COC(=O)c2ccc[nH]c2=O)c(C)n1-c1ccc(F)cc1	85	45	20	4	52*	-10
CC1CC(=O)c2c(cc3c(-c4c(O)cc(O)c5c(O)c6c(cc45)OC(C)CC6=O)c(O)cc(O)c3c2O)O1 (stereo not given)	.	14	.	3	88*	7
Oc1ccc(-c2csc(-c3ccccc3)n2)cc1O	97	12	7	0	22	-58
O=C(CN1C(=O)NC2(CCCCC2)C1=O)Nc1ccc2c(c1)CCC2	134*	-19	-34	-3	-2	-22
NC(=O)CN1CCN(C2CC(=O)N(CCc3ccccc3)C2=O)CC1 (stereo not given)	100	8	6	5	-5	0
Cc1noc(C)c1COc1ccccc1C(=O)N1CCN(c2cccc(Cl)c2)CC1	.	.	.	.	34	.
CCOC(=O)N1CCC(NC(=O)CCC(=O)c2ccccc2)CC1	104	10	2	-4	-19	-3
Cc1cc(C)cc(N2Cc3ccccc3C2)c1	101	18	7	2	9	-2

Compound activity from PubChem.
